Reference: ChEMBL document CHEMBL3414514, “Synthesis and pharmacological evaluation of novel bisindole derivatives bearing oximes moiety: identification of novel proapoptotic agents” (Eur J Med Chem, 2015)
Active and inactive are the calls of the source. No cut-off for these calls is given here.

What was measured:
[1] = tested on: T-24; assay: Induction of apoptosis in human T24 cells assessed as condensed nuclei after 24 hrs by Hoechst 33258 staining-based fluorescence microscopic analysis relative to control; assay type: functional, cell-based
Outline: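 T24 cells on cover slips treated at […] for 24 h; untreated cells as control. Fixed in 4% paraformaldehyde for 10 min, PBS washes, Hoechst 33258 for 5 min. Nuclei imaged by fluorescence microscopy, excitation 350 nm, emission 460 nm.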

[2] = tested on: T-24; assay: Induction of apoptosis in human T24 cells assessed as viable cells at 20 uM after 24 hrs by annexin-V-FITC/propidium iodide staining-based flow cytometry (reference value: 93.5%); assay type: functional; conditions: T-24, 24 h, read-out: Activity
[3] = tested on: T-24; assay: Induction of apoptosis in human T24 cells assessed as viable cells at 5 uM after 24 hrs by annexin-V-FITC/propidium iodide staining-based flow cytometry (reference value: 93.5%); assay type: functional; conditions: T-24, 24 h, read-out: Activity
[4] = Induction of apoptosis in human T24 cells assessed as Bax upregulation after 24 hrs by qRT-PCR analysis; assay type: functional, cell-based; conditions: T-24
Outline: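 T24 cells treated at […] for 24 h before RNA extraction. SYBR Green qRT-PCR with 500 nM primers: 2 min at 50 C, 10 min at 95 C, then 40 cycles of 15 s at 95 C and 1 min at 60 C. Expression by the ΔCt method against actin, normalized to untreated cells; run in triplicate.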

[5] = Cell cycle arrest in human T24 cells assessed as reduction in Cyclin D1 level after 24 hrs by Western blotting analysis; assay type: functional, cell-based; conditions: T-24
Outline: (§1)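 T24 cells treated at […] for 24 h and lysed in ice-cold RIPA buffer with protease inhibitors and NaF. Protein measured by Bradford; 30 micrograms per lane run on 12% SDS-PAGE and transferred to PVDF. Blocked 2 h at room temperature, primary antibody overnight at 4 C, HRP secondary (1:2000) 1 h, chemiluminescence detection.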

[6] = Induction of apoptosis in human T24 cells assessed as caspase-3 upregulation at IC50 after 24 hrs by qRT-PCR analysis relative to control; assay type: functional, cell-based; conditions: T-24
[7] = Cell cycle arrest in human T24 cells assessed as reduction in Cyclin E level after 24 hrs by Western blotting analysis; assay type: functional, cell-based; conditions: T-24; outline: as §1
[8] = tested on: MGC-803; assay: Cytotoxicity against human MGC803 cells after 2 days by MTT assay; assay type: functional, cell-based; conditions: MGC-803, 48 h
Outline: (§2)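 Cells grown in medium with 10% heat-inactivated FBS at 37 C under 5% CO2. Compounds dissolved in medium with 1% DMSO; controls received 1% DMSO. After 2 days, MTT (10 mg/mL) added for 4 h, formazan dissolved in DMSO and absorbance read at 570/630 nm. Survival taken relative to negative control; IC50 by Bliss method (n = 5), at least three independent experiments.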

[9] = tested on: T-24; assay: Induction of apoptosis in human T24 cells assessed as reduction in cellular volume after 24 hrs by Hoechst 33258 staining-based fluorescence microscopic analysis relative to control; assay type: functional, cell-based
Outline: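 T24 cells on cover slips exposed 24 h at 5, 10 and 20 µM, with untreated cells as control. Fixed in 4% paraformaldehyde for 10 min, washed with PBS and stained with Hoechst 33258 for 5 min. Nuclei were viewed by fluorescence microscopy at 350 nm excitation and 460 nm emission.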

[10] = tested on: HepG2; assay: Cytotoxicity against human HepG2 cells after 2 days by MTT assay; assay type: functional, cell-based; conditions: HepG2, 48 h; outline: as §2
[11] = Cell cycle arrest in human T24 cells assessed as alteration in cyclin A level at 5 to 20 uM after 24 hrs by Western blotting analysis; assay type: functional, cell-based; conditions: T-24

**Q.** Which Activity [1] does the source give for `COc1ccc2c(c1)/C(=N\O)C(c1c[nH]c3ccc(OC)cc13)=N2` here?
**A.** The Activity was “Dose-dependent effect”.

**Q.** And the viability at 20 µM [2]?
**A.** Its viability at 20 µM is 58.1%.

**Q.** And the viability at 5 µM [3]?
**A.** Its viability at 5 µM is 85.9%.

**Q.** And the Activity [4]?
**A.** The Activity was “Dose-dependent effect”.

**Q.** And the Activity [5]?
**A.** Its Activity is “Dose-dependent effect”.

**Q.** And the fold change (FC) [6]?
**A.** Its fold change (FC) is 24.8.

**Q.** And the Activity [7]?
**A.** Its Activity is “Dose-dependent effect”.

**Q.** What about the IC50 [8] of the same molecule?
**A.** Its IC50 is 7.66 µM.

**Q.** What about the Activity [9] of the same molecule?
**A.** Its Activity is “Dose-dependent effect”.

**Q.** What about the IC50 [10] of the same molecule?
**A.** Its IC50 is 9.92 µM.

**Q.** What about the Activity [11] of the same molecule?
**A.** The Activity was “inactive”.
